One may read the MIC as the lowest concentration that inhibits growth of the organism.

We go through six compounds from ChEMBL document CHEMBL2062366, “Synthesis and biological evaluation of purpurealidin E-derived marine sponge metabolites: aplysamine-2, aplyzanzine A, and suberedamines A and B” (2012).

Values after ≈ are worked out from the molar mass of the structure shown. Active and inactive are the calls of the source. The rule behind the calls is not given here.

One assay deals with Mycobacterium tuberculosis. Description: Antimycobacterial activity against Mycobacterium bovis BCG after 2 weeks by spot culture growth inhibition assay. It is filed as functional. The settings on record: variant bovis BCG. An outline of the steps:
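BCG grown in rolling bottles in 7H9 + 10% ADC + 0.05% Tween 80 to midexponential phase, quality-checked by Ziehl−Neelsen staining. Culture diluted to 10³ cfu/mL; 10 μL spotted onto 7H10 agar + 10% OADC containing compound, 37 °C for 2 weeks. Controls: DMSO (negative), isoniazid (positive). MIC = lowest concentration with no growth.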
With `CN(C)CCCOc1c(Br)cc(CCN)cc1Br`, the MIC entry is “inactive”.

The assay is the same for the next values; noted with them: variant bovis BCG, 336 h.
In the case of `COc1ccc(C/C(=N\O)C(=O)NCCc2cc(Br)c(OCCCN(C)C)c(Br)c2)cc1Br`, inhibition of growth (MIC) required 25 µg/mL (≈ 38.4 µM).

`CNC(Cc1cc(Br)c(OC)c(Br)c1)C(=O)NCCCOc1c(Br)cc(CCN(C)C)cc1Br.Cl` (stereo unspecified) [ANOMOIAN A] gave an MIC of 25 µg/mL.

`COc1c(Br)cc(C[C@@H](C(=O)NCCc2cc(Br)c(OCCCN(C)C)c(Br)c2)N(C)C)cc1Br` [APLYZANZINE A] displayed an MIC of 25 µg/mL (≈ 33.6 µM).

In turn, `COc1ccc(C[C@H](N)C(=O)NCCc2cc(Br)c(OCCCN(C)C)c(Br)c2)cc1Br` [SUBEREDAMINE A] registered a minimal inhibitory concentration (MIC) of 50 µg/mL (≈ 78.6 µM).

Regarding `CN[C@@H](Cc1ccc(OC)c(Br)c1)C(=O)NCCc1cc(Br)c(OCCCN(C)C)c(Br)c1` [SUBEREDAMINE B], inhibition of growth (MIC) required 40 µg/mL (≈ 61.5 µM).
